ChEMBL document CHEMBL1221296, “New synthetic flavone derivatives induce apoptosis of hepatocarcinoma cells” (Bioorg Med Chem, 2010)
Activity calls are given as the source filed them. The rule behind the calls is not given here.

Tests used:
HepG2 [1] = experiment: Cell cycle arrest in human HepG2 cells assessed as accumulation at G1 phase at 5 uM after 36 hrs by FACSan flow cytometry; type: functional
Procedure, shortened: (§1)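 Cells were treated for 36 h, then washed twice in ice-cold PBS and fixed overnight in 70% ethanol at 4 °C. They were resuspended at 5 × 10⁵/ml in propidium iodide (50 µg/ml in 0.1% sodium citrate, 0.03% v/v Nonidet P-40) and held 30 min on ice. DNA-content histograms were read by FACScan flow cytometry, with sub-G₀ scored as apoptotic.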

[2] = Growth inhibition of human CNE1 cells after 72 hrs by MTT assay; type: functional, cell-based; settings: CNE
Procedure, shortened: (§2)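 Cells grown in DMEM with 10% FBS, penicillin and streptomycin at 37 °C under 5% CO₂. Seeded at 5 × 10³ per 100 µl per well and exposed to compound at 0.5–50 µM for 72 h. MTT (5 mg/ml) added for 5 h, formazan dissolved in DMSO, absorbance read at 490 nm. IC₅₀ is the concentration giving 50% growth inhibition; means of three independent determinations.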

HepG2 [3] = experiment: Induction of apoptosis in human HepG2 cells assessed as caspase 3 activation at 50 uM after 2 to 24 hrs; type: functional, cell-based
Procedure, shortened: (§3)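 HepG-2 cells were treated for 0, 2, 4, 8, 14 and 24 h. Lysates were made on ice and cleared at 20,000g, 4 °C, and protein was measured by Bradford. 0.1 mg protein was incubated 2 h at 37 °C with Ac-DEVD-pNA (caspase-3), Ac-IETD-pNA (caspase-8) or Ac-LEHD-pNA (caspase-9), and pNA release was read at 405 nm.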

HepG2 [4] = experiment: Cell cycle arrest in human HepG2 cells assessed as accumulation at S phase at 25 uM after 36 hrs by FACSan flow cytometry; type: functional; procedure, shortened: as §1
HepG2 [5] = experiment: Cell cycle arrest in human HepG2 cells assessed as accumulation at subG0 phase at 25 uM after 36 hrs by FACSan flow cytometry; type: functional; procedure, shortened: as §1
HepG2 [6] = experiment: Cell cycle arrest in human HepG2 cells assessed as accumulation at G1 phase at 50 uM after 36 hrs by FACSan flow cytometry; type: functional; procedure, shortened: as §1
HepG2 [7] = experiment: Cell cycle arrest in human HepG2 cells assessed as accumulation at subG0 phase at 10 uM after 36 hrs by FACSan flow cytometry; type: functional; procedure, shortened: as §1
HepG2 [8] = experiment: Cell cycle arrest in human HepG2 cells assessed as accumulation at S phase at 50 uM after 36 hrs by FACSan flow cytometry; type: functional; procedure, shortened: as §1
HepG2 [9] = experiment: Induction of apoptosis in human HepG2 cells assessed as change in cellular morphology at 10 uM after 36 hrs […]; type: functional, cell-based
HepG2 [10] = experiment: Cell cycle arrest in human HepG2 cells assessed as accumulation at G1 phase at 10 uM after 36 hrs by FACSan flow cytometry; type: functional; procedure, shortened: as §1
HepG2 [11] = experiment: Induction of apoptosis in human HepG2 cells assessed as DNA fragmentation at 10 uM after 36 hrs by agarose gel electrophoresis; type: functional, cell-based
Procedure, shortened: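 HepG-2 cells (1 × 10⁶) exposed to 0, 5, 10, 25 and 50 µM for 36 h, then trypsinized and lysed in 10 mM Tris–HCl pH 7.4, 10 mM EDTA, 0.5% Triton X-100 and proteinase K (200 µg/ml). DNA isolated by organic extraction, run on 2% agarose and stained with ethidium bromide to detect laddering.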

HepG2 [12] = experiment: Cell cycle arrest in human HepG2 cells assessed as accumulation at G2 phase at 5 uM after 36 hrs by FACSan flow cytometry; type: functional; procedure, shortened: as §1
HepG2 [13] = experiment: Induction of apoptosis in human HepG2 cells assessed as increase in […] mRNA expression after 26 hrs by RT-PCR; type: functional, cell-based
Procedure, shortened: (§4)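 HepG-2 cells treated at 0, 5, 10, 25 and 50 µM for 26 h. cDNA made from 1 µg total RNA and amplified for Bcl-2 and Bax over 30 cycles (98 °C 15 s, 57 °C 10 s, 72 °C 35 s), with GAPDH as control. Results expressed as fold change relative to control.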

HepG2 [14] = experiment: Cell cycle arrest in human HepG2 cells assessed as accumulation at G2 phase at 25 uM after 36 hrs by FACSan flow cytometry; type: functional; procedure, shortened: as §1
HepG2 [15] = experiment: Cell cycle arrest in human HepG2 cells assessed as accumulation at S phase at 5 uM after 36 hrs by FACSan flow cytometry; type: functional; procedure, shortened: as §1
HepG2 [16] = experiment: Induction of apoptosis in human HepG2 cells assessed as decrease in Bcl2 mRNA expression after 26 hrs by RT-PCR; type: functional, cell-based; procedure, shortened: as §4
HepG2 [17] = experiment: Cell cycle arrest in human HepG2 cells assessed as accumulation at S phase at 10 uM after 36 hrs by FACSan flow cytometry; type: functional; procedure, shortened: as §1
MCF7 = experiment: Growth inhibition of human MCF7 cells after 72 hrs by MTT assay; type: functional, cell-based; settings: MCF7, 72 h; procedure, shortened: as §2
HepG2 [18] = experiment: Cell cycle arrest in human HepG2 cells assessed as accumulation at G1 phase at 25 uM after 36 hrs by FACSan flow cytometry; type: functional; procedure, shortened: as §1
HepG2 [19] = experiment: Cell cycle arrest in human HepG2 cells assessed as accumulation at G2 phase at 50 uM after 36 hrs by FACSan flow cytometry; type: functional; procedure, shortened: as §1
HepG2 [20] = experiment: Cytotoxicity against human HepG2 cells by MTT assay; type: functional, cell-based; procedure, shortened: as §2
HepG2 [21] = experiment: Induction of apoptosis in human HepG2 cells assessed as caspase 9 activation at 50 uM after 2 to 24 hrs; type: functional, cell-based; procedure, shortened: as §3
HepG2 [22] = experiment: Cell cycle arrest in human HepG2 cells assessed as accumulation at subG0 phase at 5 uM after 36 hrs by FACSan flow cytometry; type: functional; procedure, shortened: as §1
HepG2 [23] = experiment: Cell cycle arrest in human HepG2 cells assessed as accumulation at subG0 phase at 50 uM after 36 hrs by FACSan flow cytometry; type: functional; procedure, shortened: as §1
HepG2 [24] = experiment: Cell cycle arrest in human HepG2 cells assessed as accumulation at G2 phase at 10 uM after 36 hrs by FACSan flow cytometry; type: functional; procedure, shortened: as §1
[25] = Growth inhibition of human CNE2 cells after 72 hrs by MTT assay; type: functional, cell-based; settings: CNE-2, 72 h; procedure, shortened: as §2
HepG2 [26] = experiment: Induction of apoptosis in human HepG2 cells assessed as caspase 8 activation at 50 uM after 2 to 24 hrs; type: functional, cell-based; procedure, shortened: as §3
HeLa = experiment: Growth inhibition of human HeLa cells after 72 hrs by MTT assay; type: functional, cell-based; procedure, shortened: as §2

COc1cc(OC)cc(-c2cc(=O)c3cc(Cl)ccc3o2)c1
Activity (HepG2 [1]): 41.67% | IC50 [2]: 10.4 µM | Activity (HepG2 [3]): Active | Activity (HepG2 [4]): 9.32% | Activity (HepG2 [5]): 55.83% | Activity (HepG2 [6]): 11.52% | Activity (HepG2 [7]): 34.54% | Activity (HepG2 [8]): 3.47% | Activity (HepG2 [9]): Active | Activity (HepG2 [10]): 38.67% | Activity (HepG2 [11]): Active | Activity (HepG2 [12]): 16.47% | Activity (HepG2 [13]): Active | Activity (HepG2 [14]): 11.47% | Activity (HepG2 [15]): 20.32% | Activity (HepG2 [16]): Dose-dependent effect | Activity (HepG2 [17]): 13.32% | IC50 (MCF7): 7.4 µM | Activity (HepG2 [18]): 23.38% | Activity (HepG2 [19]): 5.69% | IC50 (HepG2 [20]): 1.1 µM | Activity (HepG2 [21]): Active | Activity (HepG2 [22]): 21.54% | Activity (HepG2 [23]): 79.32% | Activity (HepG2 [24]): 13.47% | IC50 [25]: 12.9 µM | Activity (HepG2 [26]): Active | IC50 (HeLa): 3 µM

CC(C)c1ccc2oc(C3CCCCC3)cc(=O)c2c1
IC50 (HepG2 [20]): 18 µM

COc1ccccc1-c1cc(=O)c2cc(C(C)C)ccc2o1
IC50 (HepG2 [20]): 5.4 µM

COc1ccc(-c2cc(=O)c3cc(C(C)C)ccc3o2)cc1
IC50 (HepG2 [20]): 9.9 µM

O=c1cc(C2CCCCC2)oc2ccc(Cl)cc12
IC50 (HepG2 [20]): 20 µM

O=c1cc(C2CCCC2)oc2ccc(Cl)cc12
IC50 (HepG2 [20]): 13.4 µM

CC(C)c1ccc2oc(-c3cccc([N+](=O)[O-])c3)cc(=O)c2c1
IC50 (HepG2 [20]): > 50 µM

COc1cccc(-c2cc(=O)c3cc(C(C)C)ccc3o2)c1
IC50 (HepG2 [20]): 2.1 µM

COc1cc(-c2cc(=O)c3cc(C(C)C)ccc3o2)cc(OC)c1OC
IC50 (HepG2 [20]): 3.6 µM

O=c1cc(C2CCCCC2)oc2c1ccc1ccccc12
IC50 (HepG2 [20]): 2.9 µM

CC(C)c1ccc2oc(-c3ccc([N+](=O)[O-])cc3)cc(=O)c2c1
IC50 (HepG2 [20]): > 50 µM

O=c1cc(C2CCCC2)oc2c1ccc1ccccc12
IC50 (HepG2 [20]): 6.1 µM

CC(C)c1ccc2oc(-c3ccccc3)cc(=O)c2c1
IC50 (HepG2 [20]): 6.4 µM

CC(C)c1ccc2oc(C3CCCC3)cc(=O)c2c1
IC50 (HepG2 [20]): 8.6 µM
